Data published in ChEMBL document CHEMBL1140848, “Redox-active dinitrodiphenylthioethers against Leishmania: synthesis, structure-activity relationships and mechanism of action studies” (Bioorg Med Chem, 2009).
Calls of active or inactive are those of the source. The rule behind the calls is not given here.

What was measured:
Vero = assay: Cytotoxicity against african green monkey Vero cells after 3 days by tetrazolium dye based colorimetric assay; assay type: cell-based; conditions: Chlorocebus sabaeus, 72 h
In short: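 Vero cells were grown in alpha-MEM with 10% HI-FBS. 1 × 10^3 cells per well received 2-fold compound dilutions for 3 days at 37 °C, 5% CO2. Growth was read as tetrazolium (CellTiter) absorbance at 490 nm. IC50 by four-parameter dose-response fit.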

Leishmania donovani [1] = assay: Reduction of parasitemia in Leishmania donovani LV82 promastigotes infected BALB/c mouse at 25 mg/kg/day, ip for 5 days relative to control; assay type: functional; design: scale not given: the % may be the effect or the level left; conditions: route intraperitoneal
In short: (§1)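 Infected BALB/c mice were dosed i.p. once daily for 5 days, starting 7 days post-infection. Vehicles were 10% DMSO/70% cremophor-ethanol (3:1)/20% PBS, or PBS for miltefosine. On day 14, Giemsa-stained liver smears were scored as amastigotes per 1000 liver cells × liver weight (mg) and compared with vehicle controls. 4–5 mice per group, SD.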

Leishmania donovani [2] = assay: Antileishmanial activity against Leishmania donovani MHOM/SD/62/1S-CL2D axenic amastigotes after 3 days by tetrazolium dye based colorimetric assay; assay type: functional, organism-based; conditions: 72 h
In short: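 Axenic amastigotes adapted from promastigotes and kept in amastigote medium at 37 °C. 6 × 10^4 cells per well, 2-fold compound dilutions, 3 days at 37 °C in 5% CO2. Growth read as tetrazolium (CellTiter) absorbance at 490 nm several hours after dye addition. IC50 from a four-parameter dose-response fit. Three or more separate experiments.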

Leishmania donovani [3] = assay: Antiparasitic activity against Leishmania donovani promastigotes assessed as reduction of membrane potential by rhodamine 123 assay; assay type: functional; design: scale not given: the % may be the effect or the level left
In short: (§2)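 Promastigotes at 1 × 10^6 cells/ml were exposed to compounds in 1% DMSO for 24 h, at 10 µM and above. FCCP 100 µM for 2 h served as positive control. Cells were then stained with 1 µM rhodamine 123 for 1 h and read by flow cytometry. Results are % fluorescence reduction against vehicle controls. Three experiments, SEM.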

Leishmania amazonensis = assay: Antileishmanial activity against beta-lactamase transfected Leishmania amazonensis in CD1 mouse macrophages assessed as infected macrophages after 72 hrs; assay type: functional, organism-based
In short: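 Starch-elicited peritoneal macrophages from CD-1 mice were plated at 1 × 10^6 cells/ml and adhered overnight. They were infected overnight at 34 °C with β-lactamase-expressing L. amazonensis (5 × 10^6 cells/ml) and washed. Twofold compound dilutions were applied for 72 h at 34 °C. Cells were lysed in 0.1% Triton X-100 with 100 µM nitrocefin for 4 h at 37 °C and read at A490. IC50 by four-parameter fit.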

[4] = Cytotoxicity against CD1 mouse macrophages assessed as infected macrophages at 3.1 uM after 72 hrs; assay type: cell-based; conditions: macrophage
[5] = Cytotoxicity against CD1 mouse macrophages at 6.3 uM after 72 hrs; assay type: cell-based; conditions: macrophage
Leishmania donovani [6] = assay: Reduction of parasitemia in Leishmania donovani infected BALB/c mouse at 3 mg/kg/day, ip for 5 days relative to control; assay type: functional; design: scale not given: the % may be the effect or the level left; conditions: route intraperitoneal; in short: as §1
[7] = Cytotoxicity against CD1 mouse macrophages at 13 uM after 72 hrs; assay type: cell-based; conditions: macrophage
Leishmania donovani [8] = assay: Antileishmanial activity against Leishmania donovani promastigotes assessed as induction of ROS production in by flow cytometric detection at 0.1 uM after 24 hrs; assay type: functional, organism-based
In short: (§3)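 Log-phase promastigotes were loaded with 10 µg/ml CM-H2DCFDA in FBS-free medium for 60 min at 25 °C. They were then resuspended at 1 × 10^6 cells/ml and exposed to compounds in 1% DMSO for 24 h. Fluorescence was read by flow cytometry on 10,000 cells and normalized to vehicle controls (=1.0). H2O2 250 µM served as positive control. Three experiments, SEM.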

Leishmania donovani [9] = assay: Antileishmanial activity against Leishmania donovani promastigotes assessed as induction of ROS production in by flow cytometric detection at 1 uM after 24 hrs; assay type: functional, organism-based; in short: as §3
Leishmania donovani [10] = assay: Antileishmanial activity against Leishmania donovani promastigotes assessed as induction of ROS production in by flow cytometric detection at 100 uM after 24 hrs; assay type: functional, organism-based; in short: as §3
Leishmania donovani [11] = assay: Reduction of parasitemia in Leishmania donovani LV82 promastigotes infected BALB/c mouse at 50 mg/kg/day, ip for 5 days relative to control; assay type: functional; design: scale not given: the % may be the effect or the level left; conditions: route intraperitoneal
[12] = Lipophilicity, log P of the compound; assay type: physicochemical; conditions: octanol/water
In short: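 clogP was calculated with the ChemAxon/Marvin program.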

Leishmania donovani [13] = assay: Antileishmanial activity against Leishmania donovani promastigotes assessed as induction of ROS production in by flow cytometric detection at 10 uM after 24 hrs; assay type: functional, organism-based; in short: as §3
Leishmania donovani [14] = assay: Antiparasitic activity against Leishmania donovani promastigotes assessed as reduction of membrane potential 10 uM by rhodamine 123 assay; assay type: functional; design: scale not given: the % may be the effect or the level left; in short: as §2

Structure (SMILES) | IC50 (Vero) | IC50 (Leishmania donovani [2]) | IC50 (Leishmania amazonensis) | also measured
COc1cc([C@@H]2c3cc4c(cc3[C@H](O)[C@H]3COC(=O)[C@H]23)OCO4)cc(OC)c1OC [PODOFILOX] | 0.023 µM |  |  | 
COc1ccc(Sc2c([N+](=O)[O-])cc(C#N)cc2[N+](=O)[O-])cc1 |  |  |  | Activity (Leishmania donovani [1]): 28%
Cc1cc(Sc2c([N+](=O)[O-])cccc2[N+](=O)[O-])c(Cl)cc1Cl |  | 23 µM |  | Activity (Leishmania donovani [3]): < 20%
O=[N+]([O-])c1cc(C(F)(F)F)cc([N+](=O)[O-])c1Sc1ccc(O)cc1 |  | 3.3 µM |  | 
Cc1cc(Sc2ncc(C(F)(F)F)cc2[N+](=O)[O-])c(Cl)cc1Cl |  | 59 µM |  | 
O=[N+]([O-])c1cc(C(F)(F)F)cc([N+](=O)[O-])c1Oc1ccc(Cl)cc1Cl |  | 3.4 µM |  | 
O=[N+]([O-])c1cc(C(F)(F)F)cc([N+](=O)[O-])c1SC1CCCCC1 |  | 35 µM |  | 
O=C(O)c1ccccc1Sc1c([N+](=O)[O-])cc(C(F)(F)F)cc1[N+](=O)[O-] |  | 7.3 µM |  | 
O=[N+]([O-])c1cc(C(F)(F)F)cc([N+](=O)[O-])c1Sc1ccc(Cl)cc1Cl | 4.3 µM | 0.4 µM | 2.6 µM | Activity [4]: Toxic
Cc1cc(Sc2c([N+](=O)[O-])cc([N+](=O)[O-])cc2C(F)(F)F)c(Cl)cc1Cl | 5.2 µM | 0.62 µM | 1.8 µM | Activity [5]: Toxic
O=[N+]([O-])c1cc(C(F)(F)F)cc([N+](=O)[O-])c1Nc1ccc(Cl)cc1Cl |  | 25 µM |  | 
COc1ccc(Sc2c([N+](=O)[O-])cc(C(F)(F)F)cc2[N+](=O)[O-])cc1 | 12 µM | 1.9 µM | 5.1 µM | 
Cc1cc(Sc2c(C(F)(F)F)cc(C(F)(F)F)cc2C(F)(F)F)c(Cl)cc1Cl |  | 100 µM |  | 
O=[N+]([O-])c1cc(C(F)(F)F)cc([N+](=O)[O-])c1Sc1ccccc1 | 6 µM | 0.96 µM | 2.6 µM | Activity [5]: Toxic
CCCCCCCCCCCCCCCCOP(=O)([O-])OCC[N+](C)(C)C [MILTEFOSINE] |  |  |  | Activity (Leishmania donovani [6]): 41%
Cc1cc(Sc2ccc([N+](=O)[O-])cc2)c(Cl)cc1Cl |  | 88 µM |  | 
Cc1cc(Sc2ccc(C(F)(F)F)cc2[N+](=O)[O-])c(Cl)cc1Cl |  | 98 µM |  | 
Cc1cccc(Sc2c([N+](=O)[O-])cc(C(F)(F)F)cc2[N+](=O)[O-])c1 | 7.3 µM | 1.6 µM | 2.4 µM | Activity [5]: Toxic
Cc1cc(Sc2c([N+](=O)[O-])cc(C(F)(F)F)cc2[N+](=O)[O-])c(Cl)cc1Cl | 9.7 µM | 0.56 µM | 3.4 µM | Activity [7]: Toxic; Activity (Leishmania donovani [8]): inactive; Activity (Leishmania donovani [9]): inactive; Activity (Leishmania donovani [10]): Active; Activity (Leishmania donovani [3]): Dose-dependent effect; Activity (Leishmania donovani [11]): -2%; logP [12]: 6.85
Cc1cc([N+](=O)[O-])c(Sc2cc(C)c(Cl)cc2Cl)c([N+](=O)[O-])c1 |  | > 200 µM |  | Activity (Leishmania donovani [8]): inactive; Activity (Leishmania donovani [9]): inactive; Activity (Leishmania donovani [13]): inactive; Activity (Leishmania donovani [3]): < 20%
Cc1cc(Sc2c([N+](=O)[O-])cc(C#N)cc2[N+](=O)[O-])c(Cl)cc1Cl | 11 µM | 1 µM | 5.8 µM | Activity [7]: Toxic; Activity (Leishmania donovani [13]): Active; Activity (Leishmania donovani [10]): Active; Activity (Leishmania donovani [14]): 90%
CCSc1c([N+](=O)[O-])cc(C(F)(F)F)cc1[N+](=O)[O-] |  | 98 µM |  | 
